From ChEMBL document CHEMBL1148634 (J Med Chem, 2006)
Activity calls are given as the source filed them. The calls are words filed in the database; no cut-off is given here.

Assays:
Melanophore [1] = assay: Antagonist activity in Xenopus laevis melanophore assessed as potency for pigment aggregation at 10 uM; type: functional, cell-based
Outline: (§1)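 Antagonism of the pigment aggregation response was tested on a clonal Xenopus laevis melanophore line.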

[2] = target: T1, Melatonin receptor type 1B (Homo sapiens, UniProt P49286); assay: Displacement of 2-[125I]iodomelatonin from human recombinant MT2 receptor expressed in NIH3T3 cells; type: cell-based
T1 sequence (P49286 whole entry): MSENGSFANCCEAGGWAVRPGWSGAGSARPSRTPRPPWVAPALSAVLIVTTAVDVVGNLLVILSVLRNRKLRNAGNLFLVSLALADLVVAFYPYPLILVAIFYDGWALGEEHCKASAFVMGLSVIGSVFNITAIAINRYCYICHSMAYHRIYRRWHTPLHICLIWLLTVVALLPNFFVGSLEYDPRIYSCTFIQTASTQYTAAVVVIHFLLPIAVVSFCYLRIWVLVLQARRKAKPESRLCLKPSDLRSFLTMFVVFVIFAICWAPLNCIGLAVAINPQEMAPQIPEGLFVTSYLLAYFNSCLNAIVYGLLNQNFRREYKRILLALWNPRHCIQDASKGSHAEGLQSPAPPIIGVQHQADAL

[3] = target: T2, Melatonin receptor type 1A (Homo sapiens, UniProt P48039); assay: Activity at MT1 receptor expressed in NIH3T3 cells assessed as inhibition of forskolin-stimulated cAMP synthesis; type: functional, cell-based; conditions: filed as agonist
T2 sequence (P48039 whole entry): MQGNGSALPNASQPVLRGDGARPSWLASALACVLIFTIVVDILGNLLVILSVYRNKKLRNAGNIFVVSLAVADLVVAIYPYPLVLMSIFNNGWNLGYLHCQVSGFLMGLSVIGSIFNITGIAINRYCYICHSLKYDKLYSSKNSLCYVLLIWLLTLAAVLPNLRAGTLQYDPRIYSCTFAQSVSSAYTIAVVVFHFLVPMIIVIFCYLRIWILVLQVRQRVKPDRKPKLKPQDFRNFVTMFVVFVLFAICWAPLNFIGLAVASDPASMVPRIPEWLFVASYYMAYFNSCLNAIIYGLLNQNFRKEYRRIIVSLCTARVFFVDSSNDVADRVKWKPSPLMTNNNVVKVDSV
Outline: (§2)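 NIH 3T3 cells stably expressing cloned human MT1 or MT2 receptors were pretreated with IBMX (25 µM, 10 min), then given forskolin (1 µM, 10 min) with or without test agent. Cyclic AMP was measured in duplicate by radioimmunoassay for each cell sample. Data are mean ± SEM of quadruplicate cell samples.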

[4] = target: T2, Melatonin receptor type 1A; assay: Displacement of 2-[125I]iodomelatonin from human recombinant MT1 receptor expressed in NIH3T3 cells; type: cell-based
Melanophore [5] = assay: Agonist activity in Xenopus laevis melanophore assessed as potency for pigment aggregation; type: functional, cell-based
Outline: (§3)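 A clonal Xenopus laevis melanophore line was grown in 96-well plates, and medium was switched to 0.7 × L-15 18 h before testing. Initial absorbance at 630 nm was read, analogue was added, and final absorbance was read after 60 min. Response was the fractional change 1 − (Af/Ai).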

[6] = target: T3, Melatonin receptor type 1B (Homo sapiens) (UniProt P49286); assay: Activity at MT2 receptor expressed in NIH3T3 cells assessed as inhibition of forskolin-stimulated cAMP synthesis; type: functional, cell-based; conditions: filed as agonist; outline: as §2
T3 sequence (whole entry): T1 sequence (P49286 whole entry)

Melanophore [7] = assay: Antagonist activity in Xenopus laevis melanophore assessed as potency for pigment aggregation; type: functional, cell-based; outline: as §1
Melanophore [8] = assay: Potency for pigment aggregation in Xenopus laevis melanophore at 10 uM relative to melatonin; type: functional
Melanophore [9] = assay: Agonist activity in Xenopus laevis melanophore assessed as potency for pigment aggregation at 10 uM; type: functional, cell-based; outline: as §3
[10] = target: T2, Melatonin receptor type 1A; assay: Activity at MT1 receptor expressed in NIH3T3 cells assessed as inhibition of […] cAMP synthesis at 10 uM; type: functional, cell-based; conditions: filed as antagonist
Outline: (§4)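 Antagonism was tested in NIH 3T3 cells expressing human MT1. […] Cyclic AMP was measured in duplicate by radioimmunoassay. Data are mean ± SEM of quadruplicate cell samples.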

[11] = target: T2, Melatonin receptor type 1A; assay: Activity at MT1 receptor expressed in NIH3T3 cells assessed as inhibition of forskolin-stimulated cAMP synthesis at 10 uM; type: functional, cell-based; outline: as §2
[12] = target: T2, Melatonin receptor type 1A; assay: Activity at MT1 receptor expressed in NIH3T3 cells assessed as inhibition of forskolin-stimulated cAMP synthesis at 1 uM; type: functional, cell-based; outline: as §2
[13] = target: T2, Melatonin receptor type 1A; assay: Activity at MT1 receptor expressed in NIH3T3 cells assessed as inhibition of […] cAMP synthesis; type: functional, cell-based; conditions: filed as antagonist; outline: as §4
[14] = Xenopus laevis, Melanophore, read-out: EC50

Row | Structure (SMILES) | Activity (Melanophore [1]) | Ki [2] [nM] | Ki [4] [nM] | EC50 (Melanophore [5]; [14]) [nM] | IC50 (Melanophore [7]) [nM] | further results
1 | COc1ccc2[nH]cc(C(C)(C)CNC(C)=O)c2c1 | inactive | 2.75 | 1.12 | 0.0072 | – | Activity [3]: Agonist; Activity [6]: Agonist
2 | CCCC(=O)NCC1(c2c[nH]c3ccc(OC)cc23)CCC1 | inactive | 57.4 | 116 | 2.56 | – | Activity [3]: Agonist; Activity [6]: Agonist
3 | COc1ccc2c(c1)c(C(C)CNC(C)=O)cn2C (stereo in doubt; (-)6a) [listing 1 of 2 here] | – | 0.27 | – | – | – | EC50 (Melanophore [5]; melanophore, read-out: EC50): 10.8 nM
4 | COc1ccc2c(c1)c(C(C)CNC(C)=O)cn2C (single isomer, unassigned; (+)) [listing 1 of 2 here] | – | 0.5 | – | – | – | EC50 (Melanophore [5]; melanophore, read-out: EC50): 0.98 nM
5 | COc1ccc2[nH]cc(C(C)CNC(C)=O)c2c1 (configuration not stated) | inactive | 2.94 | 1.67 | 0.049 | – | –
6 | COc1ccc2c(c1)c(C1(CNC(C)=O)CCC1)cn2C | – | 72 | 483 | 1010 | 637 | Activity (Melanophore [8]): 8%
7 | COc1ccc2c(c1)c(C(C)CNC(C)=O)cn2C (stereo in doubt; 6a) [listing 1 of 2 here] | – | 0.41 | – | – | – | EC50 (Melanophore [5]; melanophore, read-out: EC50): 1.72 nM
8 | COc1ccc2c(c1)c(C1(CNC(=O)C3CC3)CCCC1)cn2C | – | 257 | 468 | – | 1180 | Activity (Melanophore [9]): inactive
9 | CCC(=O)NCC1(c2c[nH]c3ccc(OC)cc23)CCC1 | inactive | 32 | 65.7 | 0.99 | – | –
10 | COc1ccc2c(c1)c(C(C)CNC(C)=O)cn2C (stereo in doubt; 6a) [listing 2 of 2 here] | inactive | – | – | – | – | –
11 | CC(=O)NCC1(c2cn(C)c3ccccc23)CCC1 | – | 1260 | 2190 | – | 1250 | EC50 (Melanophore [5]; melanophore): Not Active
12 | COc1ccc2c(c1)c(C1(CNC(=O)C3CCC3)CCCC1)cn2C | – | 407 | 479 | – | 1770 | Activity (Melanophore [9]): inactive
13 | COc1ccc2[nH]cc(C3(CNC(C)=O)CCC3)c2c1 | inactive | 3.3 | 8.2 | 1.67 | – | –
14 | CCCC(=O)NCC(C)(C)c1cn(C)c2ccc(OC)cc12 | inactive | 0.74 | 8.51 | 1 | – | Activity [3]: Agonist; Activity [6]: Agonist
15 | COc1ccc2[nH]cc(C3(CNC(=O)C4CC4)CCC3)c2c1 | – | 28.9 | 57.8 | – | 2500 | Activity (Melanophore [9]): inactive
16 | Cn1cc(C2(CNC(=O)C3CC3)CCC2)c2ccccc21 | – | 1440 | 617 | – | 3440 | EC50 (Melanophore [5]; melanophore): Not Active
17 | COc1ccc2c(c1)c(C1(CNC(=O)C3CCC3)CCC1)cn2C | – | 3770 | 714 | – | > 10000 | Activity (Melanophore [9]): inactive; EC50 (Melanophore [5]; melanophore): Not Active
18 | CCC(=O)NCC1(c2cn(C)c3ccc(OC)cc23)CC1 | inactive | 39 | 86 | 6.8 | – | –
19 | CCC(=O)NCC(C)c1cn(C)c2ccc(OC)cc12 (configuration not stated) | inactive | 1.02 | 4.9 | 3.72 | – | –

Row | Structure (SMILES) | Activity (Melanophore [1]) | Ki [2] [nM] | Ki [4] [nM] | EC50 (Melanophore [5]; [14]) [nM] | IC50 (Melanophore [7]) [nM] | further results
20 | COc1ccc2c(c1)c(C1(CNC(=O)C3CC3)CCC1)cn2C | – | 138 | 307 | – | 2070 | Activity (Melanophore [9]): inactive
21 | COc1ccc2c(c1)c(C(C)(C)CNC(C)=O)cn2C | inactive | 1.29 | 11.5 | 6.31 | – | –
22 | CCC(=O)NCC1(c2cn(C)c3ccc(OC)cc23)CCCC1 | – | 102 | 302 | – | 811 | Activity (Melanophore [9]): inactive
23 | CCCC(=O)NCC1(c2cn(C)c3ccc(OC)cc23)CCCC1 | – | 85.1 | 589 | – | 1640 | Activity [10]: Antagonist; Activity [11]: inactive; Activity (Melanophore [9]): inactive
24 | CCC(=O)NCC1(c2cn(C)c3ccc(OC)cc23)CCC1 | – | 4.4 | 34 | 980 | 826 | Activity (Melanophore [8]): 20%
25 | COc1ccc2c(c1)c(C(C)CNC(C)=O)cn2C (single isomer, unassigned; (+)) [listing 2 of 2 here] | inactive | – | – | – | – | –
26 | CCCC(=O)NCC1(c2cn(C)c3ccccc23)CCC1 | – | 1740 | 724 | – | 3030 | EC50 (Melanophore [5]; melanophore): Not Active
27 | CCC(=O)NCC(C)(C)c1cn(C)c2ccc(OC)cc12 | inactive | 1.15 | 6.03 | 1.26 | – | –
28 | COc1ccc2c(c1)c(C(C)(C)CNC(=O)C1CCC1)cn2C | inactive | 33.1 | 170 | 57.5 | – | –
29 | COc1ccc2[nH]cc(C3(CNC(=O)C4CCC4)CCC3)c2c1 | – | 62.2 | 493 | – | > 10000 | Activity (Melanophore [9]): inactive
30 | COc1ccc2c(c1)c(C1(CNC(C)=O)CCCC1)cn2C | – | 66.1 | 148 | – | 628 | Activity (Melanophore [9]): inactive
31 | CCCC(=O)NCC(C)c1cn(C)c2ccc(OC)cc12 (configuration not stated) | inactive | 0.47 | 4.27 | 1 | – | –
32 | CCCC(=O)NCC1(c2cn(C)c3ccc(OC)cc23)CC1 | inactive | 7.5 | 212 | 1.7 | – | Activity [3]: Agonist; Activity [6]: Agonist
33 | COc1ccc2c(c1)c(C(C)CNC(C)=O)cn2C (stereo in doubt; (-)6a) [listing 2 of 2 here] | inactive | – | – | – | – | –
34 | COc1ccc2c(c1)c(C1(CNC(C)=O)CC1)cn2C | inactive | 90 | 176 | 10.5 | – | –
35 | CCCC(=O)NCC1(c2cn(C)c3ccc(OC)cc23)CCC1 | inactive | 0.86 | 10.6 | 2 | – | Activity [12]: inactive; Activity (Melanophore [8]): 92%; Activity [13]: Antagonist
36 | CCC(=O)NCC1(c2cn(C)c3ccccc23)CCC1 | – | 1050 | 1510 | – | 1150 | EC50 (Melanophore [5]; melanophore): Not Active
37 | COc1ccc2[nH]cc(CCNC(C)=O)c2c1 [MELATONIN] | inactive | – | – | 0.063 | – | –
